Experimental data taken from ChEMBL document CHEMBL4433221, “Novel Sustainable-by-Design HDAC Inhibitors for the Treatment of Alzheimer's Disease” (ACS Med Chem Lett, 2019).
Active and inactive are the calls of the source. The calls are words filed in the database; no cut-off is given here.

Legend:
[1] = molecular target: T1, Protein deacetylase HDAC6 (Homo sapiens) (UniProt Q9UBN7); test: Inhibition of human recombinant HDAC6 using fluorogenic peptide p53 residues 379-382 (RHKK(Ac)AMC) as residues at 10 uM by fluorescence method
T1 sequence (whole entry): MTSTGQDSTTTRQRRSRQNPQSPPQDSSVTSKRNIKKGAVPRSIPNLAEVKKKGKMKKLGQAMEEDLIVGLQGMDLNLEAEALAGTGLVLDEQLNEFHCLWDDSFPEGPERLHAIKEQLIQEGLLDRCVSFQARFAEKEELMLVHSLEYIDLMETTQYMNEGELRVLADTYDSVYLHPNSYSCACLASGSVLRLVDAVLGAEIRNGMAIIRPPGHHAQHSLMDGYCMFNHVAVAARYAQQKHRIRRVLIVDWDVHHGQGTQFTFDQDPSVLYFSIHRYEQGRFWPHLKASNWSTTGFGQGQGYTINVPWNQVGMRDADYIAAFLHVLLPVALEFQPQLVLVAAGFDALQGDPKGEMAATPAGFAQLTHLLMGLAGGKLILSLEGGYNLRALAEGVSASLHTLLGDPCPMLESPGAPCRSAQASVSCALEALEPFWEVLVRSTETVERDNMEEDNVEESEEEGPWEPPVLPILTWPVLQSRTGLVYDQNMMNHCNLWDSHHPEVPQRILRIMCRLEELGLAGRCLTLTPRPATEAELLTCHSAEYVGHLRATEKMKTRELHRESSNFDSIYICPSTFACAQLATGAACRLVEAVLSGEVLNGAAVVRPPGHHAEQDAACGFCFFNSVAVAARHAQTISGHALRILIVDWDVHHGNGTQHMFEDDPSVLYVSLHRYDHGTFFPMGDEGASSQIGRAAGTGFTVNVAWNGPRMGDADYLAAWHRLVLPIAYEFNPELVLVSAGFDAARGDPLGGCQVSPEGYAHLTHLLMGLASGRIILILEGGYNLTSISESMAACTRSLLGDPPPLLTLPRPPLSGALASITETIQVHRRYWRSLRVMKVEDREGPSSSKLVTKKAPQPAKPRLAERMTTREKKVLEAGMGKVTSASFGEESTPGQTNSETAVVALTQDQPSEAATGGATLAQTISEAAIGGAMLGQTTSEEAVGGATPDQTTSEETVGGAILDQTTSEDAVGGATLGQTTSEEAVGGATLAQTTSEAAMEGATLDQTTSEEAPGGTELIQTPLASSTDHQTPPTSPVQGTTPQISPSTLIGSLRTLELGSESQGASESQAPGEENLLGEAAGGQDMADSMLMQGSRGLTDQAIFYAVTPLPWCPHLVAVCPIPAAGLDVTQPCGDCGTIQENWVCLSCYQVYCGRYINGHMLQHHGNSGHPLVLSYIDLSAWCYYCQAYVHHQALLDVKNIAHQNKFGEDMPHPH
Outline: (§1)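 Selectivity profile across HDAC isoforms 1–11 at a single concentration of 10 μM, run in duplicate.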

[2] = molecular target: Histone deacetylase 9 (Homo sapiens) (UniProt Q9UKV0); test: Inhibition of human recombinant HDAC9 using fluorogenic trifluoroacetyl lysine as substrate at 10 uM by fluorescence method; outline: as §1
Histone deacetylase 1 = Histone deacetylase 1 (Homo sapiens, UniProt Q13547); test: Inhibition of human recombinant HDAC1 using ZMAL (Z-(Ac)Lys-AMC fluorogenic substrate incubated for 90 mins by fluorescence method
[3] = molecular target: Histone deacetylase 3 (Homo sapiens) (UniProt O15379); test: Inhibition of human recombinant HDAC3 using fluorogenic peptide p53 residues 379-382 (RHKK(Ac)AMC) as residues at 10 uM by fluorescence method; outline: as §1
[4] = molecular target: Histone deacetylase 5 (Homo sapiens) (UniProt Q9UQL6); test: Inhibition of human recombinant HDAC5 using fluorogenic trifluoroacetyl lysine as substrate at 10 uM by fluorescence method; outline: as §1
[5] = molecular target: T2, Protein deacetylase HDAC6 (Homo sapiens, UniProt Q9UBN7); test: Inhibition of human recombinant HDAC6 using ZMAL (Z-(Ac)Lys-AMC fluorogenic substrate incubated for 90 mins by fluorescence method
T2 sequence (Q9UBN7 whole entry): T1 sequence (whole entry)

[6] = Neurotoxicity against rat CGN cells assessed as cell viability at 50 uM incubated for 24 hrs by MTT assay; type: toxicity, cell-based; conditions: read-out: Activity
Outline: (§2)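 Primary rat cerebellar granule neuron cultures were exposed for 24 h to 5, 25 or 50 μM. Viability was measured by MTT and expressed as percentage of untreated controls, as mean ± SE of at least three experiments, each run in triplicate.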

[7] = Permeability of the compound at pH 7.4 PBS buffer at 100 uM measured upto 6 hrs by PAMPA-BBB assay
Rattus norvegicus = species on record: Rattus norvegicus; test: Neuroprotective activity against low serum/K+ deprivation-induced toxicity in rat CGN cells assessed as increase in cell viability at 5 to 25 uM pre-treated for 6 hrs followed by 24 hrs co-treatment with serum/K+ starvation and measured after 24 hrs by MTT assay; type: functional, cell-based
Outline: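 Primary rat cerebellar granule neurons were pretreated for 6 h, then cotreated for 24 h under low-serum and K+ deprivation to induce death. Viability was compared with control and deprivation-only conditions, with tacrine as reference compound.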

[8] = molecular target: Histone deacetylase 4 (Homo sapiens) (UniProt P56524); test: Inhibition of human recombinant HDAC4 using fluorogenic trifluoroacetyl lysine as substrate at 10 uM by fluorescence method; outline: as §1
[9] = molecular target: Histone deacetylase 2 (Homo sapiens) (UniProt Q92769); test: Inhibition of human recombinant HDAC2 using fluorogenic peptide p53 residues 379-382 (RHKK(Ac)AMC) as residues at 10 uM mins by fluorescence method; outline: as §1
N9 [10] = test: Immunomodulatory activity in mouse N9 cells assessed as increase in LPS-induced MRC1 expression at 25 uM incubated for 24 hrs by Western blot analysis; type: functional, cell-based
Outline: (§3)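 N9 mouse microglial cells stimulated with LPS (100 ng/mL) and treated at 5 and 25 μM. iNOS and MRC1 levels were read by Western blot with GAPDH as loading control. Densitometry is expressed as percentage of LPS-only cells, as mean ± SE of three independent experiments.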

[11] = Neurotoxicity against rat CGN cells assessed as cell viability at 5 uM incubated for 24 hrs by MTT assay; type: toxicity, cell-based; conditions: read-out: Activity; outline: as §2
N9 [12] = test: Immunomodulatory activity in mouse N9 cells assessed as reduction in LPS-induced MRC1 expression at 5 to 25 uM incubated for 24 hrs by Western blot analysis; type: functional, cell-based; outline: as §3

Sequence of Histone deacetylase 1 (Q13547 whole entry, the tested form may be a part): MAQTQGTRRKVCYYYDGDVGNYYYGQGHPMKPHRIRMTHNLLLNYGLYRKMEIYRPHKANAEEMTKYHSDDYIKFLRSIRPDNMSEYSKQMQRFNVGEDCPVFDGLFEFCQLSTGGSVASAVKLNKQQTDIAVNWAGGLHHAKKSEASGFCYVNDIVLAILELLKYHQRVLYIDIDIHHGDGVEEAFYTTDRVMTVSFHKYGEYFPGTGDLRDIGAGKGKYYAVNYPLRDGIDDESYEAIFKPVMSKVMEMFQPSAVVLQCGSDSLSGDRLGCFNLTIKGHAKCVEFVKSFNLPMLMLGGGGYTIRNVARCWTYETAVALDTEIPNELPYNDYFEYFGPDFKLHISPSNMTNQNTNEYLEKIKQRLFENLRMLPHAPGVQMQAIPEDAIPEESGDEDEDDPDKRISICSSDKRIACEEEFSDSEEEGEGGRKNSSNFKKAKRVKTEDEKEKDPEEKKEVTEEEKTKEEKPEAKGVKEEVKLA
Sequence of Histone deacetylase 4 (Homo sapiens) (P56524 whole entry, the tested form may be a part): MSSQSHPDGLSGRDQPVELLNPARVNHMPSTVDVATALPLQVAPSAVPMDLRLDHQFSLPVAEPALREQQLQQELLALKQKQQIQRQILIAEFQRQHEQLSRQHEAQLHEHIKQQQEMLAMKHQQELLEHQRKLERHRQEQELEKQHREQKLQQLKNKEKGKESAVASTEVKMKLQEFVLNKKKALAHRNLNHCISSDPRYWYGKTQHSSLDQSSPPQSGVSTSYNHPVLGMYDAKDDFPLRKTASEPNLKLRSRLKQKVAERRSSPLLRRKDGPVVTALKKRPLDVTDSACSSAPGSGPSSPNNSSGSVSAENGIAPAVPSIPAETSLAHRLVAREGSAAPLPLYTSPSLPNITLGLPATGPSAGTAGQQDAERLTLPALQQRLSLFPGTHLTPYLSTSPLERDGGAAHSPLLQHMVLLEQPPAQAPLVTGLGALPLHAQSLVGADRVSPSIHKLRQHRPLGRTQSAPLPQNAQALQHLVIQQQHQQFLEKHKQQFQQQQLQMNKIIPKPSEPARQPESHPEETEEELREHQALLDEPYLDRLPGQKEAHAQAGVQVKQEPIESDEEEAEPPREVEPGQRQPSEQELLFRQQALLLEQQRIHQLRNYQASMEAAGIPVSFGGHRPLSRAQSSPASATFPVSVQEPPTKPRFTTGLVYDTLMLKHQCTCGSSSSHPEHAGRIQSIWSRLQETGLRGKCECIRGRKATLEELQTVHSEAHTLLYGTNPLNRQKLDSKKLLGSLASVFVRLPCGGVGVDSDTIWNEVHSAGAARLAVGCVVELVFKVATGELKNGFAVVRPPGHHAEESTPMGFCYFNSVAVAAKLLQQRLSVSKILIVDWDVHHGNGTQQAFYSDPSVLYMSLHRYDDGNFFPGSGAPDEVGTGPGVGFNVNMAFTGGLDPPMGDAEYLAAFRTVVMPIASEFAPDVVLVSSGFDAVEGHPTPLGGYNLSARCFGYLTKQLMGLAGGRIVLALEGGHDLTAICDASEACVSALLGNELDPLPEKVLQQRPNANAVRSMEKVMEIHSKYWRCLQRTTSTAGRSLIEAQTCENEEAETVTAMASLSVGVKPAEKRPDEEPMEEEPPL
Sequence of Histone deacetylase 2 (Homo sapiens) (Q92769 whole entry, the tested form may be a part): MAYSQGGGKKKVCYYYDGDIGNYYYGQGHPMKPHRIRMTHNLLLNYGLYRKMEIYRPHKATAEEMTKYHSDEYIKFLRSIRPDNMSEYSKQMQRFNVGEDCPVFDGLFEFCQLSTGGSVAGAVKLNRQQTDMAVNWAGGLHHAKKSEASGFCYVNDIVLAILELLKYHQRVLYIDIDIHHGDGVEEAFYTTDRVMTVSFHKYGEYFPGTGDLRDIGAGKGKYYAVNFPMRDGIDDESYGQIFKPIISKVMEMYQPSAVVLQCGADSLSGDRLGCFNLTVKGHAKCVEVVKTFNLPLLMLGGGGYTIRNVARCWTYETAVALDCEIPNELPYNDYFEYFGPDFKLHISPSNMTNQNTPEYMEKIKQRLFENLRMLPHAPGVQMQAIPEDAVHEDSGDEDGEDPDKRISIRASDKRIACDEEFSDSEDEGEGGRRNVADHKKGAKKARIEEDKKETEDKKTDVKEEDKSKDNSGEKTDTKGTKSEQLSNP
Sequence of Histone deacetylase 5 (Homo sapiens) (Q9UQL6 whole entry): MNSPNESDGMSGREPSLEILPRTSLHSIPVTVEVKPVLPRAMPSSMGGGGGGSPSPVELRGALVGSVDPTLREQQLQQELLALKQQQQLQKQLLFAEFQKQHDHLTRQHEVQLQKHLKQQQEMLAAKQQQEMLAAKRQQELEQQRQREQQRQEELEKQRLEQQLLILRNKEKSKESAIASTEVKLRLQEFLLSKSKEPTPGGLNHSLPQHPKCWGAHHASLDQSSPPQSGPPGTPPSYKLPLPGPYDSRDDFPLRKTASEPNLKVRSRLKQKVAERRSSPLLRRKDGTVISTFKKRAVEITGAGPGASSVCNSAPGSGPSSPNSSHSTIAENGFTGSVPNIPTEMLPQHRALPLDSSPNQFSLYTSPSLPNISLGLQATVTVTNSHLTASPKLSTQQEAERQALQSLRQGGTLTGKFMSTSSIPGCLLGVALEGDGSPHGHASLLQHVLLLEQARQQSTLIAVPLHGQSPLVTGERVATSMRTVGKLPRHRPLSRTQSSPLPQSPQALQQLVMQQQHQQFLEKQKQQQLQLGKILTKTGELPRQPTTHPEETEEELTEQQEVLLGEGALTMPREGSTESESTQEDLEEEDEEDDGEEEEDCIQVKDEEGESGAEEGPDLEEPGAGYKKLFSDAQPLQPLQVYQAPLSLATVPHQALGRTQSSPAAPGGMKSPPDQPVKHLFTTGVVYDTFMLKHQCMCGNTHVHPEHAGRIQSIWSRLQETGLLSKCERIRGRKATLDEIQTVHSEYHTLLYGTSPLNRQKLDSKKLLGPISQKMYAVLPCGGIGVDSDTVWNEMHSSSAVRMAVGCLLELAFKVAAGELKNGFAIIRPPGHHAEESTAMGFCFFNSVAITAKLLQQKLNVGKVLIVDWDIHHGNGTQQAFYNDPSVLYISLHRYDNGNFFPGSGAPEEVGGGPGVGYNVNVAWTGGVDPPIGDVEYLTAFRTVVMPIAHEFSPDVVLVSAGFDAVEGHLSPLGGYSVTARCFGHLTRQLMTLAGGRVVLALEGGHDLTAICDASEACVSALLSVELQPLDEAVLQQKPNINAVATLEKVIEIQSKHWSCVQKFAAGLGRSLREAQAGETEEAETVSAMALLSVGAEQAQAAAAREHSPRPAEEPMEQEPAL
Sequence of Histone deacetylase 3 (Homo sapiens) (O15379 whole entry, the tested form may be a part): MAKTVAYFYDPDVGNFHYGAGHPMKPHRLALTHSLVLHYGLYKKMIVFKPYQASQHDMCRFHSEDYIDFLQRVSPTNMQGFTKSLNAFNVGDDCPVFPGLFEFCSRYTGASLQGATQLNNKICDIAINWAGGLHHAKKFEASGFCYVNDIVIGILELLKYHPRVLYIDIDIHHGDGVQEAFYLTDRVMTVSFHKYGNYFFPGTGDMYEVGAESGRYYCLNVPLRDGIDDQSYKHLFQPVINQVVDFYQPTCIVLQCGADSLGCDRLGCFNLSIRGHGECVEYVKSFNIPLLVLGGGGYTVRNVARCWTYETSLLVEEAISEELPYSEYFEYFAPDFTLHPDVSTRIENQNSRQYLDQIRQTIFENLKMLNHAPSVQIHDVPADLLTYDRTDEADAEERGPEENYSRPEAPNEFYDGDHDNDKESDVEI
Sequence of Histone deacetylase 9 (Homo sapiens) (Q9UKV0 whole entry): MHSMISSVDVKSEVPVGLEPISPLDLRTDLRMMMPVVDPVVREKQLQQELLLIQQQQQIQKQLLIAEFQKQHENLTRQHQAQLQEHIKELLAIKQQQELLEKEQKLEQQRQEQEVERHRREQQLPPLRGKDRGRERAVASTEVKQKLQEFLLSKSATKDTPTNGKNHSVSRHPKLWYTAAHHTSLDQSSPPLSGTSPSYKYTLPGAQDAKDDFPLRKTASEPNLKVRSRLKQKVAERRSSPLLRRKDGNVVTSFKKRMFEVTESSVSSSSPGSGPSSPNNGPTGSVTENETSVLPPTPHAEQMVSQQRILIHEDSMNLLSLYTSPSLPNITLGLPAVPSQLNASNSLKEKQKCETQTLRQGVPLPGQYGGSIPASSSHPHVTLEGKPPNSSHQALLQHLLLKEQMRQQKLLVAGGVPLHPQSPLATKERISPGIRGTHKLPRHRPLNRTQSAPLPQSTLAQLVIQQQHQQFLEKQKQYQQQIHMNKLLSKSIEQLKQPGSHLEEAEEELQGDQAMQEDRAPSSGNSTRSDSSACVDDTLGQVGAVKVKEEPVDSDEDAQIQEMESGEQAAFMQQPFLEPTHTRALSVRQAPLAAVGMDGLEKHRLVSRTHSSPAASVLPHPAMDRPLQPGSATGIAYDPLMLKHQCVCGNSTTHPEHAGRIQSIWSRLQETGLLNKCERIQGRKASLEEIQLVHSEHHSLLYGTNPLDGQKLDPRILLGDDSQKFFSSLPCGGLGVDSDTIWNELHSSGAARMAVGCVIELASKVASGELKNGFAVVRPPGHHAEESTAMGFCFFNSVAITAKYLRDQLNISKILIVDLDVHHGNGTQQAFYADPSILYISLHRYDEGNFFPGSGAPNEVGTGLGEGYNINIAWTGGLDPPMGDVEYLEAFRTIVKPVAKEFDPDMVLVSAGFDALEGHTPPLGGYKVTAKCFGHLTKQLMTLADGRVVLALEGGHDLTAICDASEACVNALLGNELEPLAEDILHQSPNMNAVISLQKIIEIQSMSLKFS

| inhibition [1] | inhibition [2] | IC50 (Histone deacetylase 1) | inhibition [3] | inhibition [4] | IC50 [5] | Papp at 6 h, 100 µM [7] | inhibition [8] | inhibition [9] | Compound | viability at 24 h, 50 µM [6] | Activity (Rattus norvegicus) | Activity (N9 [10]) | viability at 24 h, 5 µM [11] | Activity (N9 [12]) |
| --- | --- | --- | --- | --- | --- | --- | --- | --- | --- | --- | --- | --- | --- | --- |
| Active | inactive | 775 nM | inactive | inactive | 215 nM | 10.2 ×10⁻⁶ cm/s | inactive | inactive | COC(=O)c1c(CCCCCCCC(=O)NO)cccc1OC | > 80% | inactive | Active | – | – |
| Active | inactive | 316 nM | inactive | inactive | 190 nM | 13.4 ×10⁻⁶ cm/s | inactive | inactive | COc1cccc(CCCCCCCC(=O)NO)c1 | – | inactive | – | ≤ 50% | Dose-dependent effect |
